Substitutions are numbered along the chain they refer to.
Key:
Conditions in all cases: stereoisomer not certain
OR3A1 (Homo sapiens) = biological target: T1, OR3A1 (Homo sapiens) (UniProt P47881)
T1 sequence (whole entry): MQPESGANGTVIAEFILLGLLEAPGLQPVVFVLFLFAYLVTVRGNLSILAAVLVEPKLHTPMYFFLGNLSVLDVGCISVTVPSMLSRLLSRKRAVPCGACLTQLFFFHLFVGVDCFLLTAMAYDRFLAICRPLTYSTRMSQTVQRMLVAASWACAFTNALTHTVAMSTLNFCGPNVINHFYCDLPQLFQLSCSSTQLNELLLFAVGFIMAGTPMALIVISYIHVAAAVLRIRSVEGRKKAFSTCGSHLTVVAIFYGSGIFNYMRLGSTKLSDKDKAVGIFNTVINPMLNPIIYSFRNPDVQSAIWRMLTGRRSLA
How it was run: (§1)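 Values were gathered from published papers (main text and supplementary material), with extra details requested from the original authors when needed, and checked for typos and inconsistencies. Each receptor–molecule pair is called responsive (active) if the original authors judged the measured signal statistically different from baseline, and non-responsive (inactive) otherwise. Assay methods varied by source, often transient mammalian cell-line luciferase assays. Recorded details include cell line, G-protein, co-transfected protein and tags.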

OR2W3 (Homo sapiens) = biological target: T2, OR2W3 (Homo sapiens) (UniProt Q7Z3T1)
T2 sequence (whole entry): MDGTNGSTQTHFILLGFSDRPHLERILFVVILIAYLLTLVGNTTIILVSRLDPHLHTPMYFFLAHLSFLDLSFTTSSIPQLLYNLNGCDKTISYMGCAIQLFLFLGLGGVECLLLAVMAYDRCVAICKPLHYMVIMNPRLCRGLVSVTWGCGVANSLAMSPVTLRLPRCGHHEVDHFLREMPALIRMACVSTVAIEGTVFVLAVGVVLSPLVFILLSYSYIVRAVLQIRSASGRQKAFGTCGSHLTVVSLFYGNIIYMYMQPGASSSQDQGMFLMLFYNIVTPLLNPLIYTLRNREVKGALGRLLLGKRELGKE
How it was run: as §1

OR2W5P (Homo sapiens) = biological target: T3, OR2W5P (Homo sapiens) (UniProt A6NFC9)
T3 sequence (whole entry): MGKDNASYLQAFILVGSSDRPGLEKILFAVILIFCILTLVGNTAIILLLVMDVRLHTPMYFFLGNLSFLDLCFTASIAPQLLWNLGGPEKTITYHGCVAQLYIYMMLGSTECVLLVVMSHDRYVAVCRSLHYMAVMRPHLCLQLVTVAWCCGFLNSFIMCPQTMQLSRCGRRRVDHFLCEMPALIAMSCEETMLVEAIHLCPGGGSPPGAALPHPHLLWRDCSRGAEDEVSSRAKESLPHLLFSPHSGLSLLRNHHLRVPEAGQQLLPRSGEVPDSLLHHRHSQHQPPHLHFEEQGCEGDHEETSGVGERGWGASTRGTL
How it was run: as §1

OR2Y1 (Homo sapiens) = biological target: T4, OR2Y1 (Homo sapiens) (UniProt Q8NGV0)
T4 sequence (whole entry): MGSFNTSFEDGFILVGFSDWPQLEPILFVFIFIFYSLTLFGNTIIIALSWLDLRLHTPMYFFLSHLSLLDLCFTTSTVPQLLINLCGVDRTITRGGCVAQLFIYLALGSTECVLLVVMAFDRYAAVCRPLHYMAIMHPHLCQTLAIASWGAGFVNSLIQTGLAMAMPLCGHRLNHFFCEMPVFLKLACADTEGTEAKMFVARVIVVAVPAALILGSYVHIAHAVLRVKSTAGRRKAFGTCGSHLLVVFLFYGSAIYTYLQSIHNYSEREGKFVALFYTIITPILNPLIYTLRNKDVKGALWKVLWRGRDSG
How it was run: as §1

OR2Y1 = system: T5, OR2Y1
T5 sequence (whole entry): T4 sequence (whole entry) with V200L
How it was run: as §1

OR2Z1 (Homo sapiens) = biological target: T6, OR2Z1 (Homo sapiens) (UniProt Q8NG97)
T6 sequence (whole entry): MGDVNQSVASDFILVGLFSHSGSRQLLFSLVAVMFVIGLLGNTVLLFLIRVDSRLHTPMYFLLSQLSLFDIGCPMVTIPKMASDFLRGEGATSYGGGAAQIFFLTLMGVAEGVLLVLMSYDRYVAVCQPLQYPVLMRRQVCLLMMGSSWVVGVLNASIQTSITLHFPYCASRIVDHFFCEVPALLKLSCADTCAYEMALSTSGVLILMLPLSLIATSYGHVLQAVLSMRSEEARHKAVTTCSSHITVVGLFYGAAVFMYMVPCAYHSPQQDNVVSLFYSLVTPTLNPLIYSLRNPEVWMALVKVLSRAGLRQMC
How it was run: as §1

OR3A1 = system: T7, OR3A1
T7 sequence (whole entry): T1 sequence (whole entry) with R125Q
How it was run: as §1

OR3A2 (Homo sapiens) = biological target: T8, OR3A2 (Homo sapiens) (UniProt P47893)
T8 sequence (whole entry): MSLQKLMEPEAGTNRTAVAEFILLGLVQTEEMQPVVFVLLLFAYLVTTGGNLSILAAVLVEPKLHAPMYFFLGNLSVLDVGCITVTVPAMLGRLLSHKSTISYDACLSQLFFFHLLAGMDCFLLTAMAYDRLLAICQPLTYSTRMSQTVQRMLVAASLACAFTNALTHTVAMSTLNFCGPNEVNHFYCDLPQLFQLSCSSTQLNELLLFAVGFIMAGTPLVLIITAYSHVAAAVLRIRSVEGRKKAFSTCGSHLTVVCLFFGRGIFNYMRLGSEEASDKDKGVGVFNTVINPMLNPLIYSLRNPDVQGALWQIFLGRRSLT
How it was run: as §1

OR3A2 R317K = system: T9, OR3A2 R317K
T9 sequence (whole entry): T8 sequence (whole entry) with R317K
How it was run: as §1

OR3A3 (Homo sapiens) = biological target: T10, OR3A3 (Homo sapiens) (UniProt P47888)
T10 sequence (whole entry): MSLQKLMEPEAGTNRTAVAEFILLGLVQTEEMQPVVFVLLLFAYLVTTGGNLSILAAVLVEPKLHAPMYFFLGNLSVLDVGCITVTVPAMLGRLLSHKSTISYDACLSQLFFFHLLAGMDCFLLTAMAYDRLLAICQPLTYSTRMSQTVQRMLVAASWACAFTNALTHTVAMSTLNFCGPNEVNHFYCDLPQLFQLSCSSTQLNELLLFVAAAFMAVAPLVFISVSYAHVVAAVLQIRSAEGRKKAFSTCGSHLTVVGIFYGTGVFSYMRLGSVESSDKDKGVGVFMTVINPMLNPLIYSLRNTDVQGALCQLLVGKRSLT
How it was run: as §1

OR3A3 T48I L132F = system: T11, OR3A3 T48I L132F
T11 sequence (whole entry): T10 sequence (whole entry) with T48I, L132F
How it was run: as §1

OR4A15 (Homo sapiens) = OR4A15 (Homo sapiens) (UniProt Q8NGL6)
How it was run: as §1

OR4A16 (Homo sapiens) = biological target: T12, OR4A16 (Homo sapiens) (UniProt Q8NH70)
T12 sequence (whole entry): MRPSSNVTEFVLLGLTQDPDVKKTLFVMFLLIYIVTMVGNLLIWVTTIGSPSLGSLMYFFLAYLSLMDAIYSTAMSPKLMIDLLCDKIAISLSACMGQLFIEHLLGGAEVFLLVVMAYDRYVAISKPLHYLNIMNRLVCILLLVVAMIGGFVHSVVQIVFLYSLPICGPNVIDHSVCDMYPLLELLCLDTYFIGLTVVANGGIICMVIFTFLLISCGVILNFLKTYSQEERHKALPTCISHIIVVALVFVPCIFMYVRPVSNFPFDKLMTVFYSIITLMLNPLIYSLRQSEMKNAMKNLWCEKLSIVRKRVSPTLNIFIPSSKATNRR
How it was run: as §1

OR4A47 (Homo sapiens) = biological target: T13, OR4A47 (Homo sapiens) (UniProt Q6IF82)
T13 sequence (whole entry): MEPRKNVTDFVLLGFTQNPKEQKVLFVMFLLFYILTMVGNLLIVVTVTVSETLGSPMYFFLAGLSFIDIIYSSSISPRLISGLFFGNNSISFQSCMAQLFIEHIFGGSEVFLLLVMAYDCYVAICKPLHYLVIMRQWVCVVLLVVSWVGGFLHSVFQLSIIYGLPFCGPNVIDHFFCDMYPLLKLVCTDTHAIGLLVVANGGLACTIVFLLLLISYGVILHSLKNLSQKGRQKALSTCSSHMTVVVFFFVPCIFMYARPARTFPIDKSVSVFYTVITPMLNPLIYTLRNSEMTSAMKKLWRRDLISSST
How it was run: as §1

OR4A5 (Homo sapiens) = biological target: T14, OR4A5 (Homo sapiens) (UniProt Q8NH83)
T14 sequence (whole entry): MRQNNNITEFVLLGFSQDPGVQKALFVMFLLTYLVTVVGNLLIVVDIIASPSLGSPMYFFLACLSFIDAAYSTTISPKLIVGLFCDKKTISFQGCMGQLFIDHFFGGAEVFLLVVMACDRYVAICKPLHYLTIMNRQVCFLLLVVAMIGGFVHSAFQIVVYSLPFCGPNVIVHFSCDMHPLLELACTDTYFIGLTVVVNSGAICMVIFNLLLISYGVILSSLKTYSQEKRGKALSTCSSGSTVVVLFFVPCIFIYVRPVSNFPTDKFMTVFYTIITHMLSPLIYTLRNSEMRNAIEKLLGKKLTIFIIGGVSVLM
How it was run: as §1

OR4B1 (Homo sapiens) = biological target: T15, OR4B1 (Homo sapiens) (UniProt Q8NGF8)
T15 sequence (whole entry): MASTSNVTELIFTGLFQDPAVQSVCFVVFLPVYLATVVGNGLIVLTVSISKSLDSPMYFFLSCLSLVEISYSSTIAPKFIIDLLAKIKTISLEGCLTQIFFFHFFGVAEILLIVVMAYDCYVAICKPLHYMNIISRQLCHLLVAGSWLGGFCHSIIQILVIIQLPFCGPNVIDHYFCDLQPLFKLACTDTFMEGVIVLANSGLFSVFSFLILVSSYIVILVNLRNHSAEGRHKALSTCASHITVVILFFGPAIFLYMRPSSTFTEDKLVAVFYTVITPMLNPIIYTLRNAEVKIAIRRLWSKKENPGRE
How it was run: as §1

OR4C11 (Homo sapiens) = biological target: T16, OR4C11 (Homo sapiens) (UniProt Q6IEV9)
T16 sequence (whole entry): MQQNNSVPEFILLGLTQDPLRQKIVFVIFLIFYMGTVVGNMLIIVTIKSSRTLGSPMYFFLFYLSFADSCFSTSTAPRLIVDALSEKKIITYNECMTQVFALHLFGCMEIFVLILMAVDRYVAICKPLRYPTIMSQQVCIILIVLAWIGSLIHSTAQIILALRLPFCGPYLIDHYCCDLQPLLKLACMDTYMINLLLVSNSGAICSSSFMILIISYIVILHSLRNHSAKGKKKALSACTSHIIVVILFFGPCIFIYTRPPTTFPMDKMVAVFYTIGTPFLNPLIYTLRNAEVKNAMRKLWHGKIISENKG
How it was run: as §1

OR4C12 (Homo sapiens) = OR4C12 (Homo sapiens) (UniProt Q96R67)
How it was run: as §1

OR3A4P (Homo sapiens) = biological target: T17, OR3A4P (Homo sapiens) (UniProt P47883)
T17 sequence (whole entry): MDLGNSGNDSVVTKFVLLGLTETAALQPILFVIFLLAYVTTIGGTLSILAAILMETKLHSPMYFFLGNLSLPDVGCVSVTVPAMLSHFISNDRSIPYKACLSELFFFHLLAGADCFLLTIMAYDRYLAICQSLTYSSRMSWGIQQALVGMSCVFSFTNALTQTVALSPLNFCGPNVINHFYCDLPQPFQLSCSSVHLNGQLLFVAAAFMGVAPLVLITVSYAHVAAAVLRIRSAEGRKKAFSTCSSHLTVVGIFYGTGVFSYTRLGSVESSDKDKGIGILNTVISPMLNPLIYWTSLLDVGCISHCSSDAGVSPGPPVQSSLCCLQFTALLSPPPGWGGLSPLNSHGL
How it was run: as §1

Measured: odorant receptor agonist call

OR4C12 (Homo sapiens), sequence (Q96R67 whole entry): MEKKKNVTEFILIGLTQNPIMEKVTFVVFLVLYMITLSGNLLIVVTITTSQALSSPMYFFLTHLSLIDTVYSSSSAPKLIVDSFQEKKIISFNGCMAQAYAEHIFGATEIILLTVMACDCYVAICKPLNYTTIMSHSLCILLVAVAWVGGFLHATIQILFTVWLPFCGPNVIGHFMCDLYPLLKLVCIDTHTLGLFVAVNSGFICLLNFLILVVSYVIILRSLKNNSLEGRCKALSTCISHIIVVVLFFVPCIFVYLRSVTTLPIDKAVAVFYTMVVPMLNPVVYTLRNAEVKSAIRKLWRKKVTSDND
OR4A15 (Homo sapiens), sequence (Q8NGL6 whole entry): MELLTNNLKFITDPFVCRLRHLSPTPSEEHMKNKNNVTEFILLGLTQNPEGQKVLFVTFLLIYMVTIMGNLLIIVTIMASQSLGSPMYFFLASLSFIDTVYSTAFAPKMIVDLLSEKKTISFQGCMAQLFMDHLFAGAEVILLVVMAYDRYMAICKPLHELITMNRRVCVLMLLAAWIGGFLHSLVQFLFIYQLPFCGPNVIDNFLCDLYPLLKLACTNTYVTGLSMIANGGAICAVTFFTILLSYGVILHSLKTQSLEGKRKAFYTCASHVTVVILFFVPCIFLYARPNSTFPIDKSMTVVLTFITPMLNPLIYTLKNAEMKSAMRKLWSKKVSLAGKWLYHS

O=CCCc1ccccc1
inactive: OR3A1 (Homo sapiens)

Cc1cnc(C)c(C)n1
inactive: OR2W3 (Homo sapiens) | OR2W5P (Homo sapiens) | OR2Y1 (Homo sapiens) | OR2Y1 | OR2Z1 (Homo sapiens) | OR3A1 (Homo sapiens) | OR3A1 | OR3A2 (Homo sapiens) | OR3A2 R317K | OR3A3 (Homo sapiens) | OR3A3 T48I L132F | OR4A15 (Homo sapiens) | OR4A16 (Homo sapiens) | OR4A47 (Homo sapiens) | OR4A5 (Homo sapiens) | OR4B1 (Homo sapiens) | OR4C11 (Homo sapiens) | OR4C12 (Homo sapiens)

CCCCCC(S)C(C)CO (centres undefined)
inactive: OR2W3 (Homo sapiens) | OR2W5P (Homo sapiens) | OR2Y1 (Homo sapiens) | OR2Z1 (Homo sapiens) | OR3A1 (Homo sapiens) | OR3A2 (Homo sapiens) | OR3A3 (Homo sapiens) | OR3A4P (Homo sapiens) | OR4A15 (Homo sapiens) | OR4A47 (Homo sapiens) | OR4A5 (Homo sapiens) | OR4B1 (Homo sapiens) | OR4C11 (Homo sapiens) | OR4C12 (Homo sapiens)
active: OR4A16 (Homo sapiens)

— the M2OR odorant receptor database
